Test results from ChEMBL document CHEMBL1132401, “Glycosylation of fluoroquinolones through direct and oxygenated polymethylene linkages as a sugar-mediated active transport system for antimicrobials” (1999).
Converted amounts (≈) assume the structure as drawn.

Tests used:
Enterococcus faecalis [1] = assay: Minimum concentration required to prevent the growth of vancomycin resistant (VanA) Enterococcus faecalis strain A0401; format: functional; conditions: Enterococcus faecalis; read-out: MIC
Procedure, shortened: (§1)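 Agar dilution susceptibility testing per NCCLS guidelines against resistant clinical isolates, with nonresistant ATCC stock strains run as controls. Plates were read at 19–24 h of incubation. MIC reported in µg/mL.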

Klebsiella oxytoca = assay: Minimum concentration required to prevent the growth of cipro resistant (Cipro-R) Klebsiella oxytoca strain A3530
[2] = tested on: Staphylococcus epidermidis; assay: Minimum concentration required to prevent the growth of multiply resistant Staphylococcus epidermidis (MRSE) coag.-neg. Staph. A0245; format: functional; procedure, shortened: as §1
Enterococcus faecium [3] = assay: Minimum concentration required to prevent the growth of nonresistant stock strain Enterococcus faecium 19434 from American Type Culture Collection (ATCC); format: functional; conditions: Enterococcus faecium; read-out: MIC
Procedure, shortened: (§2)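 Agar dilution susceptibility testing per NCCLS guidelines, covering clinical isolates (including resistant phenotypes) and nonresistant ATCC stock strains as controls. Plates read after 19–24 h of incubation. MIC reported in μg/mL.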

Enterococcus faecalis [4] = assay: Minimum concentration required to prevent the growth of high level gentamicin and beta- lactamase resistant (HLGR, BLA+) Enterococcus faecalis strain A0090; format: functional; procedure, shortened: as §1
Staphylococcus aureus [5] = assay: Minimum concentration required to prevent the growth of multiply resistant (MRSA) and cipro resistant (Cipro-R) Staphylococcus aureus strain A2800; format: functional; procedure, shortened: as §1
Escherichia coli [6] = assay: Minimum concentration required to prevent the growth of cipro resistant (Cipro-R) Escherichia coli strain AA; format: functional; procedure, shortened: as §2
Listeria monocytogenes [7] = assay: Minimum concentration required to prevent the growth of Listeria monocytogenes strain A0182; format: functional; procedure, shortened: as §2
Staphylococcus aureus [8] = assay: Minimum concentration required to prevent the growth of nonresistant stock strain Staphylococcus aureus 29213 from American Type Culture Collection (ATCC)
Staphylococcus aureus [9] = assay: Minimum concentration required to prevent the growth of multiply resistant (MRSA) Staphylococcus aureus strain A0171; format: functional; procedure, shortened: as §1
Enterococcus faecalis [10] = assay: Minimum concentration required to prevent the growth of vancomycin resistant (VanB) Enterococcus faecalis strain A1081; format: functional; conditions: Enterococcus faecalis; read-out: MIC; procedure, shortened: as §1
[11] = tested on: Staphylococcus epidermidis; assay: Minimum concentration required to prevent the growth of multiply resistant Staphylococcus epidermidis (MRSE) coag.-neg. Staph. A0244; format: functional; procedure, shortened: as §1
[12] = tested on: Staphylococcus epidermidis; assay: Minimum concentration required to prevent the growth of multiply resistant Staphylococcus epidermidis (MRSE) and cipro resistant (Cipro-R) coag.-neg. Staph. A0248; format: functional; procedure, shortened: as §1
Enterococcus faecium [13] = assay: Minimum concentration required to prevent the growth of vancomycin resistant (VanB) Enterococcus faecium strain A0803; format: functional; conditions: Enterococcus faecium; read-out: MIC; procedure, shortened: as §1
Escherichia coli [14] = assay: Minimum concentration required to prevent the growth of cipro resistant (Cipro-R) Escherichia coli strain A3529; format: functional; procedure, shortened: as §2
Enterococcus faecalis [15] = assay: Minimum concentration required to prevent the growth of vancomycin resistant (VanB) Enterococcus faecalis strain A1079; format: functional; procedure, shortened: as §1
Enterococcus faecalis [16] = assay: Minimum concentration required to prevent the growth of high level gentamicin and beta- lactamase resistant (HLGR, BLA+) Enterococcus faecalis strain A0089; format: functional; conditions: Enterococcus faecalis; read-out: MIC; procedure, shortened: as §1
Listeria monocytogenes [17] = assay: Minimum concentration required to prevent the growth of Listeria monocytogenes strain A0183; format: functional; procedure, shortened: as §2
[18] = tested on: Staphylococcus epidermidis; assay: Minimum concentration required to prevent the growth of multiply resistant Staphylococcus epidermidis (MRSE) and cipro resistant (Cipro-R) coag.-neg. Staph. A0247
Enterococcus faecalis [19] = assay: Minimum concentration required to prevent the growth of nonresistant stock strain Enterococcus faecalis 51299 from American Type Culture Collection (ATCC); format: functional; conditions: Enterococcus faecalis; read-out: MIC; procedure, shortened: as §1
Staphylococcus aureus [20] = assay: Minimum concentration required to prevent the growth of multiply resistant (MRSA) Staphylococcus aureus strain A0170; format: functional; procedure, shortened: as §1
Pseudomonas aeruginosa [21] = assay: Minimum concentration required to prevent the growth of Pseudomonas aeruginosa strain 28215; format: functional; procedure, shortened: as §2
Pseudomonas aeruginosa [22] = assay: Minimum concentration required to prevent the growth of Pseudomonas aeruginosa strain 28245; format: functional; procedure, shortened: as §2
Enterococcus faecalis [23] = assay: Minimum concentration required to prevent the growth of nonresistant stock strain Enterococcus faecalis 29212 from American Type Culture Collection (ATCC); format: functional; procedure, shortened: as §1
Enterococcus faecalis [24] = assay: Minimum concentration required to prevent the growth of vancomycin resistant (VanA) Enterococcus faecalis strain A0402; format: functional; conditions: Enterococcus faecalis; read-out: MIC; procedure, shortened: as §1
Staphylococcus aureus [25] = assay: Minimum concentration required to prevent the growth of multiply resistant (MRSA) and cipro resistant (Cipro-R) Staphylococcus aureus strain A2043; format: functional; procedure, shortened: as §1
Escherichia coli [26] = assay: Minimum concentration required to prevent the growth of nonresistant stock Escherichia coli strain 25922 from American Type Culture Collection (ATCC); format: functional; conditions: ATCC25922; procedure, shortened: as §2
Enterococcus faecium [27] = assay: Minimum concentration required to prevent the growth of vancomycin resistant (VanB) Enterococcus faecium strain A1087; format: functional; conditions: Enterococcus faecium; read-out: MIC; procedure, shortened: as §1
Escherichia coli [28] = assay: Minimum concentration required to prevent the growth of cipro resistant (Cipro-R) Escherichia coli strain A3228; format: functional; procedure, shortened: as §2
Klebsiella pneumoniae = assay: Minimum concentration required to prevent the growth of cipro resistant (Cipro-I) Klebsiella pneumoniae strain AM; format: functional; procedure, shortened: as §1
[29] = tested on: Staphylococcus epidermidis; assay: Minimum concentration required to prevent the growth of multiply resistant Staphylococcus epidermidis (MRSE) and cipro resistant (Cipro-R) coag.-neg. Staph. A0247; format: functional; procedure, shortened: as §1

## O=C(O)c1cn(C2CC2)c2cc(N3CCN(CCCO[C@@H]4O[C@@H](CO)[C@@H](O)[C@H](O)[C@@H]4O)CC3)c(F)cc2c1=O
Enterococcus faecalis [1]
  MIC: 8 µg/mL (≈ 14.5 µM)
Klebsiella oxytoca
  MIC: > 32 µg/mL
[2]
  MIC: 4 µg/mL (≈ 7.25 µM)
Enterococcus faecium [3]
  MIC: > 32 µg/mL
Enterococcus faecalis [4]
  MIC: 4 µg/mL (≈ 7.25 µM)
Staphylococcus aureus [5]
  MIC: > 32 µg/mL
Escherichia coli [6]
  MIC: > 32 µg/mL
Listeria monocytogenes [7]
  MIC: 8 µg/mL (≈ 14.5 µM)
Staphylococcus aureus [8]
  MIC: 4 µg/mL (≈ 7.25 µM)
Staphylococcus aureus [9]
  MIC: 4 µg/mL (≈ 7.25 µM)
Enterococcus faecalis [10]
  MIC: 4 µg/mL (≈ 7.25 µM)
[11]
  MIC: 8 µg/mL (≈ 14.5 µM)
[12]
  MIC: > 32 µg/mL
Enterococcus faecium [13]
  MIC: 16 µg/mL (≈ 29 µM)
Escherichia coli [14]
  MIC: > 32 µg/mL
Enterococcus faecalis [15]
  MIC: 8 µg/mL (≈ 14.5 µM)
Enterococcus faecalis [16]
  MIC: 8 µg/mL (≈ 14.5 µM)
Listeria monocytogenes [17]
  MIC: 8 µg/mL (≈ 14.5 µM)
[18]
  MIC: > 32 µg/mL
Enterococcus faecalis [19]
  MIC: 8 µg/mL (≈ 14.5 µM)
Staphylococcus aureus [20]
  MIC: 4 µg/mL (≈ 7.25 µM)
Pseudomonas aeruginosa [21]
  MIC: 4 µg/mL (≈ 7.25 µM)
Pseudomonas aeruginosa [22]
  MIC: 32 µg/mL (≈ 58 µM)
Enterococcus faecalis [23]
  MIC: 8 µg/mL (≈ 14.5 µM)
Enterococcus faecalis [24]
  MIC: 8 µg/mL (≈ 14.5 µM)
Staphylococcus aureus [25]
  MIC: > 32 µg/mL
Escherichia coli [26]
  MIC: 0.12 µg/mL (≈ 0.218 µM)
Enterococcus faecium [27]
  MIC: 32 µg/mL (≈ 58 µM)
Escherichia coli [28]
  MIC: > 32 µg/mL
Klebsiella pneumoniae
  MIC: 16 µg/mL (≈ 29 µM)

## O=C(O)c1cn(C2CC2)c2cc(N3CCN(CCO[C@@H]4O[C@@H](CO)[C@@H](O)[C@H](O)[C@@H]4O)CC3)c(F)cc2c1=O
Enterococcus faecalis [1]
  MIC: > 32 µg/mL
Klebsiella oxytoca
  MIC: > 32 µg/mL
[2]
  MIC: 16 µg/mL (≈ 29.8 µM)
Enterococcus faecium [3]
  MIC: > 32 µg/mL
Enterococcus faecalis [4]
  MIC: 32 µg/mL (≈ 59.5 µM)
Staphylococcus aureus [5]
  MIC: > 32 µg/mL
Escherichia coli [6]
  MIC: > 32 µg/mL
Listeria monocytogenes [7]
  MIC: > 32 µg/mL
Staphylococcus aureus [8]
  MIC: 16 µg/mL (≈ 29.8 µM)
Staphylococcus aureus [9]
  MIC: 8 µg/mL (≈ 14.9 µM)
Enterococcus faecalis [10]
  MIC: 16 µg/mL (≈ 29.8 µM)
[11]
  MIC: 32 µg/mL (≈ 59.5 µM)
[12]
  MIC: > 32 µg/mL
Escherichia coli [14]
  MIC: > 32 µg/mL
Enterococcus faecalis [15]
  MIC: 32 µg/mL (≈ 59.5 µM)
Enterococcus faecalis [16]
  MIC: > 32 µg/mL
Listeria monocytogenes [17]
  MIC: > 32 µg/mL
Enterococcus faecalis [19]
  MIC: 16 µg/mL (≈ 29.8 µM)
Staphylococcus aureus [20]
  MIC: 4 µg/mL (≈ 7.44 µM)
Pseudomonas aeruginosa [21]
  MIC: 32 µg/mL (≈ 59.5 µM)
Pseudomonas aeruginosa [22]
  MIC: > 32 µg/mL
Enterococcus faecalis [23]
  MIC: 32 µg/mL (≈ 59.5 µM)
Enterococcus faecalis [24]
  MIC: 32 µg/mL (≈ 59.5 µM)
Staphylococcus aureus [25]
  MIC: > 32 µg/mL
Escherichia coli [26]
  MIC: 2 µg/mL (≈ 3.72 µM)
Escherichia coli [28]
  MIC: > 32 µg/mL
[29]
  MIC: > 32 µg/mL
Klebsiella pneumoniae
  MIC: > 32 µg/mL

## O=C(O)c1cn(C2CC2)c2cc(N3CCN(CCCO[C@@H]4O[C@@H](CO)[C@H](O)[C@H](O)[C@@H]4O)CC3)c(F)cc2c1=O
Enterococcus faecalis [1]
  MIC: 32 µg/mL (≈ 58 µM)
Klebsiella oxytoca
  MIC: > 32 µg/mL
[2]
  MIC: 8 µg/mL (≈ 14.5 µM)
Enterococcus faecium [3]
  MIC: > 32 µg/mL
Enterococcus faecalis [4]
  MIC: 16 µg/mL (≈ 29 µM)
Staphylococcus aureus [5]
  MIC: > 32 µg/mL
Escherichia coli [6]
  MIC: > 32 µg/mL
Listeria monocytogenes [7]
  MIC: 32 µg/mL (≈ 58 µM)
Staphylococcus aureus [8]
  MIC: 16 µg/mL (≈ 29 µM)
Staphylococcus aureus [9]
  MIC: 16 µg/mL (≈ 29 µM)
Enterococcus faecalis [10]
  MIC: 16 µg/mL (≈ 29 µM)
[11]
  MIC: 32 µg/mL (≈ 58 µM)
[12]
  MIC: > 32 µg/mL
Escherichia coli [14]
  MIC: > 32 µg/mL
Enterococcus faecalis [15]
  MIC: 16 µg/mL (≈ 29 µM)
Enterococcus faecalis [16]
  MIC: 32 µg/mL (≈ 58 µM)
Listeria monocytogenes [17]
  MIC: 32 µg/mL (≈ 58 µM)
Enterococcus faecalis [19]
  MIC: 16 µg/mL (≈ 29 µM)
Staphylococcus aureus [20]
  MIC: 8 µg/mL (≈ 14.5 µM)
Pseudomonas aeruginosa [21]
  MIC: 16 µg/mL (≈ 29 µM)
Pseudomonas aeruginosa [22]
  MIC: > 32 µg/mL
Enterococcus faecalis [23]
  MIC: 16 µg/mL (≈ 29 µM)
Enterococcus faecalis [24]
  MIC: 32 µg/mL (≈ 58 µM)
Staphylococcus aureus [25]
  MIC: > 32 µg/mL
Escherichia coli [26]
  MIC: 0.25 µg/mL (≈ 0.453 µM)
Escherichia coli [28]
  MIC: > 32 µg/mL
[29]
  MIC: > 32 µg/mL
Klebsiella pneumoniae
  MIC: > 32 µg/mL

## O=C(O)c1cn(C2CC2)c2cc(N3CCN(CCO[C@@H]4O[C@@H](CO)[C@H](O)[C@H](O)[C@@H]4O)CC3)c(F)cc2c1=O
Enterococcus faecalis [1]
  MIC: > 32 µg/mL
Klebsiella oxytoca
  MIC: > 32 µg/mL
[2]
  MIC: 16 µg/mL (≈ 29.8 µM)
Enterococcus faecium [3]
  MIC: > 32 µg/mL
Enterococcus faecalis [4]
  MIC: 32 µg/mL (≈ 59.5 µM)
Staphylococcus aureus [5]
  MIC: > 32 µg/mL
Escherichia coli [6]
  MIC: > 32 µg/mL
Listeria monocytogenes [7]
  MIC: > 32 µg/mL
Staphylococcus aureus [8]
  MIC: 8 µg/mL (≈ 14.9 µM)
Staphylococcus aureus [9]
  MIC: 8 µg/mL (≈ 14.9 µM)
Enterococcus faecalis [10]
  MIC: 16 µg/mL (≈ 29.8 µM)
[11]
  MIC: 32 µg/mL (≈ 59.5 µM)
[12]
  MIC: > 32 µg/mL
Escherichia coli [14]
  MIC: > 32 µg/mL
Enterococcus faecalis [15]
  MIC: 32 µg/mL (≈ 59.5 µM)
Enterococcus faecalis [16]
  MIC: > 32 µg/mL
Listeria monocytogenes [17]
  MIC: > 32 µg/mL
Enterococcus faecalis [19]
  MIC: 32 µg/mL (≈ 59.5 µM)
Staphylococcus aureus [20]
  MIC: 8 µg/mL (≈ 14.9 µM)
Pseudomonas aeruginosa [21]
  MIC: 16 µg/mL (≈ 29.8 µM)
Pseudomonas aeruginosa [22]
  MIC: > 32 µg/mL
Enterococcus faecalis [23]
  MIC: 32 µg/mL (≈ 59.5 µM)
Enterococcus faecalis [24]
  MIC: 32 µg/mL (≈ 59.5 µM)
Staphylococcus aureus [25]
  MIC: > 32 µg/mL
Escherichia coli [26]
  MIC: 1 µg/mL (≈ 1.86 µM)
Escherichia coli [28]
  MIC: > 32 µg/mL
[29]
  MIC: > 32 µg/mL
Klebsiella pneumoniae
  MIC: > 32 µg/mL
